The text below walks through data of ChEMBL document CHEMBL2406970, “Synthesis and bioevaluation of a series of α-pyrone derivatives as potent activators of Nrf2/ARE pathway (part I)” (Eur J Med Chem, 2013).

The source made the active and inactive calls. The rule behind the calls is not given here.

The target in test [1] is T1, Keap1/Nrf2 (Homo sapiens) (UniProt Q16236+Q14145). Kind of test: Induction of Nrf2/Keap1 in human HepG2-ARE-C8 cells assessed as induction of ARE activity at 50 uM after 12 hrs by luciferase reporter gene assay relative to control.
The target of test [2] is T1, Keap1/Nrf2 (Homo sapiens). Description: Induction of Nrf2/Keap1 in human HCT116 cells assessed as induction of ARE activity at 20 uM after 12 hrs by luciferase reporter gene assay relative to control. The note with it: HCT-116. The format is cell-based. For orientation: A reporter such as luciferase makes a cellular process visible.
The subject of test [3] is HCT-116. Kind of test: Cytotoxicity against human HCT116 cells by MTT assay. The format is functional, cell-based. In short, it runs like this:
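HCT116 cells were cultured in McCoy's 5A with 10% FBS and exposed to a range of compound concentrations. MTT was added for 4 h, the solution removed and DMSO added. OD was read at 570 nm, and inhibition calculated as [1 − (OD_test − OD_blank)/(OD_control − OD_blank)] × 100%.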
On the technique in general: Formazan colour is commonly taken as a measure of viable cells.

Test [4] has as its target T1, Keap1/Nrf2 (Homo sapiens). Kind of test: Induction of Nrf2/Keap1 in human HCT116 cells assessed as induction of ARE activity at 80 uM after 12 hrs by luciferase reporter gene assay relative to control. In kind it is cell-based. The note with it: HCT-116.
In test [5] the test system is HCT-116. Kind of test: Induction of Nrf2 expression in human HCT116 cells at 20 uM up to 24 hrs by Western blot analysis in presence of MEK1/2 inhibitor PD98059. In kind it is functional, cell-based. (In general: Immunoblotting shows a protein as a band on a membrane.)
Test [6] has as its target T2, Nuclear factor erythroid 2-related factor 2 (Homo sapiens) (UniProt Q16236).
T2 sequence (whole entry): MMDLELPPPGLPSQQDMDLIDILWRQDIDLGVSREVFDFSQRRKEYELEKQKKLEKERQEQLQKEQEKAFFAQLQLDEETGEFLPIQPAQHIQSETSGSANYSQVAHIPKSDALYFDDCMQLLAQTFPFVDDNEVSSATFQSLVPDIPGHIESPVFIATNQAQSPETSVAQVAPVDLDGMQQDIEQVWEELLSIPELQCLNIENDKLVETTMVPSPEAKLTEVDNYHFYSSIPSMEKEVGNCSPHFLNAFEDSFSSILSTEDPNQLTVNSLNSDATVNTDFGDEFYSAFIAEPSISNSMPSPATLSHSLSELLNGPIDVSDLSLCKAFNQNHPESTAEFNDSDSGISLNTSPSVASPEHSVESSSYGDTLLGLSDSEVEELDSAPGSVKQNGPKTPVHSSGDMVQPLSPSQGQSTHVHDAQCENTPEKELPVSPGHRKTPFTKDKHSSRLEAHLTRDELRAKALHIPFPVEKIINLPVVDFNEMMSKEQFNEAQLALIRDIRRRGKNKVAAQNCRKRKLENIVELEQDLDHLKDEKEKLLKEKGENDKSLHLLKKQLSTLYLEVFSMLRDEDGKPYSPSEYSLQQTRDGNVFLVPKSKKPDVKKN
Kind of test: Activation of NRF2 in human HCT116 cells assessed as ERK1/2 phosphorylation at 20 uM after 30 mins to 1 hr by Western blot analysis. The format is cell-based. The conditions noted are these: HCT-116.

Test [7] concerns HCT-116. Kind of test: Induction of nuclear translocation of Nrf2 in human HCT116 cells at 20 uM after 24 hrs by Western blot analysis. In kind it is functional, cell-based.
Test [8] has as its system HCT-116. Description: Induction of HO-1 expression in human HCT116 cells at 20 uM up to 24 hrs by Western blot analysis in presence of MEK1/2 inhibitor PD98059. The format is functional, cell-based.
Test [9] concerns HCT-116. Kind of test: Induction of Nrf2 expression in human HCT116 cells at 20 uM after 2 hrs by Western blot analysis. In kind it is functional, cell-based.
The target of test [10] is T2, Nuclear factor erythroid 2-related factor 2 (Homo sapiens). Kind of test: Activation of NRF2 in human HCT116 cells assessed as expression of ERK1/2 at 20 uM up to 24 hrs by Western blot analysis. In kind it is cell-based. The note with it: HCT-116.
Test [11] has as its system HCT-116. Description: Induction of HO-1 expression in human HCT116 cells at 20 uM after 8 hrs by Western blot analysis. In kind it is functional, cell-based.
Test [12] deals with T1, Keap1/Nrf2 (Homo sapiens). Description: Induction of Nrf2/Keap1 in human HCT116 cells assessed as induction of ARE activity after 12 hrs by luciferase reporter gene assay. The format is cell-based. The note with it: HCT-116.
Test [13] relates to HCT-116. Description: Induction of nuclear translocation of Nrf2 in human HCT116 cells at 20 uM after 1 hr by Western blot analysis. In kind it is functional, cell-based.
The test system of test [14] is HCT-116. Kind of test: Induction of NQO-1 expression in human HCT116 cells at 20 uM after 24 hrs by Western blot analysis. In kind it is functional, cell-based.
The target of test [15] is T2, Nuclear factor erythroid 2-related factor 2 (Homo sapiens). Kind of test: Activation of NRF2 in human HCT116 cells assessed as ERK1/2 phosphorylation at 20 uM after 30 mins to 1 hr by Western blot analysis in presence of MEK1/2 inhibitor PD98059. In kind it is cell-based. The conditions noted are these: HCT-116.
Test [16] addresses T1, Keap1/Nrf2 (Homo sapiens). Description: Induction of Nrf2/Keap1 in human HCT116 cells assessed as induction of ARE activity at 20 uM after 12 hrs by luciferase reporter gene assay in presence of MEK1/2 inhibitor PD98059. The note with it: HCT-116. The format is cell-based.
For test [17], the system named is HCT-116. Kind of test: Induction of nuclear translocation of Nrf2 in human HCT116 cells at 20 uM after 1 to 2 hrs by immunofluorescence staining in presence of MEK1/2 inhibitor PD98059.
The subject of test [18] is HCT-116. Kind of test: Induction of NQO-1 expression in human HCT116 cells at 20 uM up to 24 hrs by Western blot analysis in presence of MEK1/2 inhibitor PD98059. The format is functional, cell-based.

T1 sequence (Q14145 whole entry, looked up, one chain of several): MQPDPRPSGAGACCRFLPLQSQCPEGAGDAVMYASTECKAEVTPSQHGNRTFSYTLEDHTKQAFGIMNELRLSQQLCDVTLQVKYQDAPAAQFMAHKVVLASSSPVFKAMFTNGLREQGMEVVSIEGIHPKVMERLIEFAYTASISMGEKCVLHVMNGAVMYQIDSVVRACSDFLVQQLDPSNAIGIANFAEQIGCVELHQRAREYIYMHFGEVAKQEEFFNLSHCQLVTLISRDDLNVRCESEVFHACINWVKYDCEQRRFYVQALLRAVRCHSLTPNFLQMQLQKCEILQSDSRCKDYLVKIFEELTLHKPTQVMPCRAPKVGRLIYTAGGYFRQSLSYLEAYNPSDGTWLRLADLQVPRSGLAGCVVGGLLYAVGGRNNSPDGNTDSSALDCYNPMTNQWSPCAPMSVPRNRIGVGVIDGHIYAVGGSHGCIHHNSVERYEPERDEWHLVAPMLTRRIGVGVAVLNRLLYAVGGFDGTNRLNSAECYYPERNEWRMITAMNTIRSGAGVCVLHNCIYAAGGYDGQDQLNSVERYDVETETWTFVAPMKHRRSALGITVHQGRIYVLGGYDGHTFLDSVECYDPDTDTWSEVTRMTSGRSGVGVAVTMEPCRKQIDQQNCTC

Usually IC50 stands for the concentration that inhibits the measured activity by half. With `Cc1cc(O)c(C(=O)/C=C/c2ccc(-c3ccccc3)cc2)c(=O)o1`, the fold change (FC) in [1] was 3.6; in test [2], 5.67. In test [3], this compound displayed a concentration for half-maximal inhibition (IC50) greater than 100 µM.
For the compound `CC(C)(C)c1cc(O)ccc1O` [E319], the fold change (FC) in [4] came out at 5.08. Moreover, the IC50 in [3] is greater than 100 µM.
`Cc1cc(O)c(C(=O)/C=C/c2cccc(F)c2)c(=O)o1`: the fold change (FC) in test [1] was 3.46; in test [2] it was 7.04. Besides, in test [3], the IC50 was found to be 81.2 µM.
For `COc1cc(/C=C/C(=O)c2c(O)cc(C)oc2=O)cc(OC)c1OC`, the figures for the fold change (FC) in test [1] and in [2] were 5.25 and 8.58, respectively. Also, the half-inhibitory concentration (IC50) in test [3] is greater than 100 µM.
The like results for `Cc1cc(O)c(C(=O)/C=C/c2ccco2)c(=O)o1` were, in that order, 5.48, 3.8 and greater than 100 µM.
The like results for `Cc1cc(O)c(C(=O)/C=C/c2ccc(N(C)C)cc2)c(=O)o1` were, in that order, 8.09, 4.55 and greater than 100 µM.
On the same counts, the results for `Cc1cc(O)c(C(=O)/C=C/c2ccc(Cl)cc2Cl)c(=O)o1` are 3.27, 5.49 and 88.7 µM.
Turning to `Cc1cc(O)c(C(=O)/C=C/c2ccccc2)c(=O)o1`, the values for the fold change (FC) in test [1] and in test [2] were 6.84 and 4.21, respectively. The compound further yielded an IC50 in [3] greater than 100 µM.
On the same counts, the results for `Cc1cc(O)c(C(=O)/C=C/c2cccc(Cl)c2)c(=O)o1` are 4.51, 6.46 and 66.3 µM.
The like results for `Cc1cc(O)c(C(=O)/C=C/c2ccc[nH]2)c(=O)o1` were, in that order, 3.58, 1.66 and greater than 100 µM.
The like results for `Cc1cc(O)c(C(=O)/C=C/c2ccc3ccccc3c2)c(=O)o1` were, in that order, 2.17, 1.37 and greater than 100 µM.
For `Cc1cc(O)c(C(=O)/C=C/c2ccc(F)c(F)c2)c(=O)o1`, the fold change (FC) stood at 3.68 in test [1] and 9.65 in [2]. This compound also had an IC50 in [3] of 74.9 µM.
Take `CCOc1ccc(/C=C/C(=O)c2c(O)cc(C)oc2=O)cc1`: the fold change (FC) turned out to be 5.5 in test [1] and 4.66 in test [2]. The IC50 in [3] is greater than 100 µM.
For the compound `Cc1cc(O)c(C(=O)/C=C/c2ccccc2C(F)(F)F)c(=O)o1`, the results for the fold change (FC) in test [1] and in [2] were 2.55 and 4.27, respectively. In addition, the IC50 in test [3] was greater than 100 µM.
On the same counts, the results for `Cc1cc(O)c(C(=O)/C=C/c2cccs2)c(=O)o1` are 5.96, 4.53 and greater than 100 µM.
The like results for `Cc1cc(O)c(C(=O)/C=C/c2ccc([N+](=O)[O-])cc2)c(=O)o1` were, in that order, 2.48, 4.77 and 65 µM.
On the same counts, the results for `Cc1cc(O)c(C(=O)/C=C/c2ccc(F)cc2)c(=O)o1` are 5.79, 6.33 and greater than 100 µM.
As to `COc1ccc(/C=C/C(=O)c2c(O)cc(C)oc2=O)c(OC)c1`, the fold change (FC) was 6.81 in test [1] and 8.21 in [2]. In addition, the half-maximal inhibitory concentration (IC50) in test [3] is greater than 100 µM.
As for `COc1ccc(/C=C/C(=O)c2c(O)cc(C)oc2=O)cc1`, the values for the fold change (FC) in [1] and in [2] were 7.37 and 6.48, respectively. Also, the IC50 in test [3] was greater than 100 µM.
The like results for `Cc1cc(O)c(C(=O)/C=C/c2ccccc2[N+](=O)[O-])c(=O)o1` were, in that order, 0.65, 2.74 and greater than 100 µM.
The like results for `Cc1cc(O)c(C(=O)/C=C/c2ccc(F)cc2F)c(=O)o1` were, in that order, 6.98, 6.93 and 80.3 µM.
On the same counts, the results for `Cc1cc(O)c(C(=O)/C=C/c2ccc(Cl)c(Cl)c2)c(=O)o1` are 1.2, 8 and greater than 100 µM.
For `Cc1cc(O)c(C(=O)/C=C/c2ccccc2F)c(=O)o1`, the fold change (FC) in test [1] was determined as 3.04; in test [2] it was 7.08. For the same compound, the outcome in test [5], in [7], in [8], in test [10], in [15] and in test [16] was inactive. The result in [17] and in test [18] was inactive. Also, the outcome in test [6], in test [9], in [11], in [13] and in [14] was Active. In addition, the Activity result in test [12] is “Dose-dependent effect”. In test [3], the IC50 was greater than 100 µM.
On to `Cc1cc(O)c(C(=O)/C=C/c2ccc(Cl)cc2)c(=O)o1`, for which the figures for the fold change (FC) in test [1] and in test [2] were 6.28 and 6.97, respectively. Further, the IC50 in test [3] was 87.4 µM.
The like results for `COc1ccccc1/C=C/C(=O)c1c(O)cc(C)oc1=O` were, in that order, 2.08, 5.86 and greater than 100 µM.
The like results for `Cc1cc(O)c(C(=O)/C=C/c2ccc(C#N)cc2)c(=O)o1` were, in that order, 2.07, 3.68 and 66 µM.
The like results for `Cc1cc(O)c(C(=O)/C=C/c2ccccc2Cl)c(=O)o1` were, in that order, 0.95, 5.08 and greater than 100 µM.
